Measured values: ChEMBL document CHEMBL1133681, “Synthesis and opioid receptor affinity of a series of 2, 4-diaryl-substituted 3,7-diazabicylononanones” (J Med Chem, 2000)
“And” between values parts separate entries of the source, which are not always exact repeats. Identical values can stand only once.

What was measured:
[1] = target: Mu-type opioid receptor (Rattus norvegicus) (UniProt P33535); assay: Inhibition against [3H]naloxone opioid receptor mu 1 in rat brain membranes at 1 umol/L.; assay type: cell membranes
Chain of Mu-type opioid receptor (Rattus norvegicus) (P33535 whole entry): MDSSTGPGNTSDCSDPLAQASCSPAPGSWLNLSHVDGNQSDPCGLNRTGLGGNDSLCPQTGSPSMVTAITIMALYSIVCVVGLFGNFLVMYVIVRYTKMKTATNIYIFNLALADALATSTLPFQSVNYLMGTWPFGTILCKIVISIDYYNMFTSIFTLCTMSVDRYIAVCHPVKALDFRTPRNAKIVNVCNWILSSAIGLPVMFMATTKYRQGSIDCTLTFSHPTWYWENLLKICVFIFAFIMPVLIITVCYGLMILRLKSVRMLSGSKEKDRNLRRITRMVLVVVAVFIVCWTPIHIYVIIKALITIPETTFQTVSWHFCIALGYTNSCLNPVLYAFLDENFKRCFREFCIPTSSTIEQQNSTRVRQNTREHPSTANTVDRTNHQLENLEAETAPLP
How it was run: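 Rat brain membranes (without cerebellum); 1 nM [3H]naloxone; preincubation 37 °C 40 min; incubation 50 mM Tris-HCl pH 7.4, 25 °C 30 min; nonspecific binding with 10^-5 M naloxone; triplicate, GF/B filtration, three ice-cold washes, scintillation counting.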

[2] = target: Delta-type opioid receptor (Rattus norvegicus) (UniProt P33533); assay: Inhibition against [3H]DPDPE Opioid receptor delta 1 in rat brain membranes at 1 umol/L; assay type: cell membranes
Chain of Delta-type opioid receptor (Rattus norvegicus) (P33533 whole entry): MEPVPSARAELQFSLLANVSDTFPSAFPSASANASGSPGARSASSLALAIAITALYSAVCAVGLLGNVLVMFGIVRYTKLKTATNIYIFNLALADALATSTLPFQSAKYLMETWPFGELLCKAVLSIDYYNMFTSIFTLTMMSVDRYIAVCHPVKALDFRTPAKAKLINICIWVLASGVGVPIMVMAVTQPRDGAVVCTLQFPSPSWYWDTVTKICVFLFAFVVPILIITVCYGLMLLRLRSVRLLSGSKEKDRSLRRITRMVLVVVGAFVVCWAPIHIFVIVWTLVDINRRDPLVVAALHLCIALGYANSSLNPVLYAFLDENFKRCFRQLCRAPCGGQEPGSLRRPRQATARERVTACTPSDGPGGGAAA
How it was run: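 Rat brain membranes (without cerebellum, pons, medulla oblongata); 0.25 nM [3H]Cl-DPDPE; preincubation 25 °C 30 min; 50 mM Tris-HCl pH 7.4 with BSA, 45 μM PMSF, 4.5 mM MgCl2; 25 °C 240 min; nonspecific binding with 10^-3 M naloxone; triplicate, filtration, scintillation counting.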

[3] = target: Delta-type opioid receptor (Rattus norvegicus) (UniProt P33533); assay: Inhibition against [3H]D-Ala-deltorphin opioid receptor delta 2 in rat brain membranes at 1 umol/L.; assay type: cell membranes
How it was run: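 Rat brain membranes (without cerebellum, pons, medulla oblongata); 1 nM [3H]-D-Ala-deltorphine; no preincubation; 50 mM Tris-HCl pH 7.4 with BSA and 4.5 mM MgCl2; 37 °C 90 min; nonspecific binding with 10^-5 M naloxone; triplicate, GF/B filtration, scintillation counting.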

[4] = target: T1, Kappa-type opioid receptor (Homo sapiens, UniProt P41145); assay: (§1) Inhibition against [3H]diprenorphine human Opioid receptor kappa 1 at 10 umol/L
T1 sequence (P41145 whole entry): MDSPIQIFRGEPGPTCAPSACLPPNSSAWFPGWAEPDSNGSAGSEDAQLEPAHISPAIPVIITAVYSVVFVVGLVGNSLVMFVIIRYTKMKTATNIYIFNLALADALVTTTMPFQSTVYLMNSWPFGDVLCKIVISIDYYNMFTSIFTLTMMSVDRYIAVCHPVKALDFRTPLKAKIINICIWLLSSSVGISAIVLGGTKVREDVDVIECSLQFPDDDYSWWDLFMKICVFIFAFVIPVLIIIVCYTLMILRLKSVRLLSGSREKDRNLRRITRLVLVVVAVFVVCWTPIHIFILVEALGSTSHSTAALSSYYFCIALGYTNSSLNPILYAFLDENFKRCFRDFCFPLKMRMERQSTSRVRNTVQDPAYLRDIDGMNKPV

[5] = target: T1, Kappa-type opioid receptor; assay: as §1; remark: listed apart in the source
[6] = Acid dissociation constant was measured in experiment 3; assay type: ADME; settings: read-out: pKa3
[7] = target: Kappa-type opioid receptor (Mus musculus) (UniProt P33534); assay: Antinociceptive activity evaluated against Opioid receptor kappa 1 in mice by tail-flick assay (administered intravenously)
Chain of Kappa-type opioid receptor (Mus musculus) (P33534 whole entry): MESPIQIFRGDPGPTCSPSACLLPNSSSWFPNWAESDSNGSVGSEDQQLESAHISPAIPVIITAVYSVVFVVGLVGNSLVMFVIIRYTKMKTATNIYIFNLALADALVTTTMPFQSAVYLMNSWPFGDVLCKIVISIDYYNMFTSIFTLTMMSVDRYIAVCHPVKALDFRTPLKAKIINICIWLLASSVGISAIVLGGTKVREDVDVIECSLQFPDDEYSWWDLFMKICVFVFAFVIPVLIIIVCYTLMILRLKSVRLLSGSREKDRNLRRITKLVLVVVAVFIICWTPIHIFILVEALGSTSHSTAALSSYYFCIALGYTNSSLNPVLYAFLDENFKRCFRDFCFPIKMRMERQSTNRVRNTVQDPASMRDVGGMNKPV
How it was run: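 Male NMRI mice (23-26 g), group-housed, ~22 °C, 12-h light-dark cycle; food and water withdrawn during testing; compound given iv; tail-flick response; ED50 derived.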

[8] = Acid dissociation constant was measured in experiment 4; assay type: ADME; settings: read-out: pKa4
[9] = target: T1, Kappa-type opioid receptor; assay: Inhibition against [3H]diprenorphine human Opioid receptor kappa 1 at 10 uM/L
[10] = target: Kappa-type opioid receptor (Mus musculus) (UniProt P33534); assay: Antinociceptive activity evaluated against Opioid receptor kappa 1 in mice by writhing test (administered intravenously)
How it was run: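 Male NMRI mice (31-37 g); writhing induced by ip 0.35 mL of 0.02% phenylquinone; writhes counted 5–20 min after phenylquinone; food and water withdrawn during test; compound given iv; ED50 derived.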

[11] = Acid dissociation constant was measured in experiment 1; assay type: ADME; settings: read-out: pKa1
[12] = Acid dissociation constant was measured in experiment 2; assay type: ADME; settings: read-out: pKa2
[13] = target: Kappa-type opioid receptor (Rattus norvegicus) (UniProt P34975); assay: Inhibition against [3H]-CI 977 rat Opioid receptor kappa 1 at 10 umol/L
Chain of Kappa-type opioid receptor (Rattus norvegicus) (P34975 whole entry, looked up): as the sequence (P33534 whole entry) above, with D11E, S17A, S51P, A308V counted along it

[14] = target: T1, Kappa-type opioid receptor; assay: Inhibition against [3H]diprenorphine human Opioid receptor kappa 1
[15] = target: T1, Kappa-type opioid receptor; assay: Inhibition against [3H]diprenorphine human Opioid receptor kappa 1 […] at 10 umol/L; assay type: cell membranes

Q: With `COC(=O)C12CN(C)CC(C(=O)OC)(C1=O)C(c1cccc(C)c1)N(C)C2c1cccc(C)c1` (stereo unspecified) as the compound, how does the inhibition [1] read?
A: -5.9%

Q: What about the inhibition [2] of the same compound?
A: 3.4%

Q: What does the source list for `COC(=O)C12CN(C)CC(C(=O)OC)(C1=O)C(c1ccnc3ccccc13)N(C)C2c1ccnc2ccccc12` (stereo unspecified)?
A: inhibition [3]: 1.2%; inhibition [4]: 25.8%; inhibition [1]: -7.1%

Q: For `COC(=O)C12CN(C)CC(C(=O)OC)(C1=O)C(c1ccc(F)cc1)N(C)C2c1ccc(F)cc1` (stereo unspecified), which inhibition [3] is on record?
A: 0.4%

Q: And the Ki [5]?
A: 140 nM

Q: What about the inhibition [1] of the same compound?
A: 10.1%

Q: With `COC(=O)C12CN(C)CC(C(=O)OC)(C1=O)C(c1ccccc1Cl)N(C)C2c1ccccc1Cl` (stereo unspecified) as the compound, how does the inhibition [3] read?
A: 1.9%

Q: What about the inhibition [4] of the same compound?
A: 65.4%

Q: And the inhibition [1]?
A: 2.7%

Q: What does the source list for `COC(=O)C12CN(C)CC(C(=O)OC)(C1=O)C(c1ccccn1)N(C)C2c1ccccn1` (stereo unspecified)?
A: pKa [6]: 3.47; inhibition [3]: -5.9% and -6.6%; inhibition [4]: 65% and 62.6%; ED50 [7]: 6.7 mg/kg; inhibition [1]: 32.4% and 20% and 37.6%; inhibition [2]: 5%; pKa [8]: 2.03; inhibition [9]: 61.7%; ED50 [10]: 1.05 mg/kg

Q: For `CN1CC2(C(=O)O)C(=O)C(C(=O)O)(C1)C(c1ccccc1)N(C)C2c1ccccc1` (stereo unspecified), which inhibition [3] is on record?
A: -1.6%

Q: What about the Ki [5] of the same compound?
A: 210 nM

Q: And the inhibition [1]?
A: 14.5%

Q: What about the inhibition [2] of the same compound?
A: -0.3%

Q: With `COC(=O)C12CN(C)CC(C(=O)OC)(C1=O)C(c1ccc(OC)cc1)N(C)C2c1ccc(OC)cc1` (stereo unspecified) as the compound, how does the pKa [11] read?
A: 9.05

Q: What about the inhibition [3] of the same compound?
A: 3%

Q: And the Ki [5]?
A: 18 nM

Q: And the inhibition [1]?
A: 26.5%

Q: And the pKa [12]?
A: 5.51

Q: Which results are given for `COC(=O)C12CN(C)CC(C(=O)OC)(C1=O)C(c1ccc(O)cc1)N(C)C2c1ccc(O)cc1` (stereo unspecified)?
A: inhibition [3]: 7.3%; inhibition [4]: 8.4%; inhibition [1]: 14.2%

Q: With `COC(=O)C12CN(C)CC(C(=O)OC)(C1=O)C(c1ccc(Cl)c(Cl)c1)N(C)C2c1ccc(Cl)c(Cl)c1` (stereo unspecified) as the compound, how does the inhibition [3] read?
A: -5.3%

Q: What about the inhibition [4] of the same compound?
A: 38.9%

Q: What about the inhibition [1] of the same compound?
A: 6.1%

Q: For `COC(=O)C12C[N+](C)(C)CC(C(=O)OC)(C1=O)C(c1ccccn1)N(C)C2c1ccccn1` (stereo unspecified), which inhibition [3] is on record?
A: 3.3%

Q: And the inhibition [13]?
A: 96.4%

Q: And the inhibition [1]?
A: 29.2%

Q: With `CCOC(=O)C12CN(C)CC(C(=O)OCC)(C1=O)C(c1cccc(O)c1)N(C)C2c1cccc(O)c1` (stereo unspecified) as the compound, how does the inhibition [3] read?
A: 6.9%

Q: And the inhibition [4]?
A: 92.7%

Q: What about the inhibition [1] of the same compound?
A: 10.5%

Q: With `COC(=O)C12CN(C)CC(C(=O)OC)(C1=O)C(c1cccc([N+](=O)[O-])c1)N(C)C2c1cccc([N+](=O)[O-])c1` (stereo unspecified) as the compound, how does the inhibition [3] read?
A: -7.9%

Q: What about the inhibition [4] of the same compound?
A: 10%

Q: What about the inhibition [2] of the same compound?
A: 14%

Q: For `COC(=O)C12CN(C)CC(C(=O)OC)(C1=O)C(c1cccc3ccccc13)N(C)C2c1cccc2ccccc12` (stereo unspecified), which inhibition [3] is on record?
A: 1.8%

Q: And the inhibition [4]?
A: 7.8%

Q: For `COC(=O)C12CN(C)CC(C(=O)OC)(C1=O)C(c1ccc3ccccc3n1)N(C)C2c1ccc2ccccc2n1` (stereo unspecified), which inhibition [3] is on record?
A: 11.8%

Q: What about the Ki [14] of the same compound?
A: 190 nM

Q: What about the inhibition [1] of the same compound?
A: 36.6%

Q: For `COC(=O)C12CN(C)CC(C(=O)OC)(C1=O)C(c1ccc3ccccc3c1)N(C)C2c1ccc2ccccc2c1` (stereo unspecified), which inhibition [3] is on record?
A: -2.1%

Q: What about the inhibition [4] of the same compound?
A: 18.6%

Q: Which inhibition [3] does the source give for `COC(=O)C12CN(C)CC(C(=O)OC)(C1=O)C(c1ccccc1[N+](=O)[O-])N(C)C2c1ccccc1[N+](=O)[O-]` (stereo unspecified) here?
A: -1.1%

Q: What about the inhibition [4] of the same compound?
A: 3.4%

Q: What about the inhibition [1] of the same compound?
A: 2.9%

Q: With `COC(=O)C12CN(C)CC(C(=O)OC)(C1=O)C(c1cccc(Cl)c1)N(C)C2c1cccc(Cl)c1` (stereo unspecified) as the compound, how does the pKa [11] read?
A: 10.6

Q: And the inhibition [15]?
A: 42.3%

Q: And the inhibition [1]?
A: 8.8%

Q: What about the inhibition [2] of the same compound?
A: -0.8%

Q: What about the pKa [12] of the same compound?
A: 9.51

Q: For `COC(=O)C12CN(C)CC(C(=O)OC)(C1=O)C(c1ccc([N+](=O)[O-])cc1)N(C)C2c1ccc([N+](=O)[O-])cc1` (trans isomer), which inhibition [3] is on record?
A: -4%

Q: And the inhibition [13]?
A: 27.8%

Q: And the inhibition [1]?
A: 4.8%

Q: For `COC(=O)C12CN(C)CC(C(=O)OC)(C1=O)C(c1ccncc1)N(C)C2c1ccncc1` (stereo unspecified), which inhibition [3] is on record?
A: -9%

Q: What about the inhibition [4] of the same compound?
A: 12.5%

Q: What about the inhibition [1] of the same compound?
A: 3.1%

Q: For `COC(=O)C12CN(C)CC(C(=O)OC)(C1=O)C(c1cccc(F)c1)N(C)C2c1cccc(F)c1` (stereo unspecified), which pKa [11] is on record?
A: 13.1

Q: And the inhibition [3]?
A: 3.2%

Q: And the Ki [14]?
A: 26 nM

Q: And the inhibition [1]?
A: 5%

Q: What about the pKa [12] of the same compound?
A: 10.7

Q: Which results are given for `COC(=O)C12CN(C)CC(C(=O)OC)(C1=O)C(c1ccc(C#N)cc1)N(C)C2c1ccc(C#N)cc1` (stereo unspecified)?
A: inhibition [3]: 3.2%; inhibition [4]: 17.2%; inhibition [1]: 5.6%

Q: For `CCOC(=O)C12CN(C)CC(C(=O)OCC)(C1=O)C(c1cccc([N+](=O)[O-])c1)N(C)C2c1cccc([N+](=O)[O-])c1` (stereo unspecified), which inhibition [3] is on record?
A: 6.1%

Q: And the inhibition [13]?
A: 5.9%

Q: And the inhibition [1]?
A: 2.3%

Q: With `COC(=O)C12CN(C)CC(C(=O)OC)(C1=O)C(c1cccc(C#N)c1)N(C)C2c1cccc(C#N)c1` (stereo unspecified) as the compound, how does the inhibition [3] read?
A: 5%

Q: What about the inhibition [4] of the same compound?
A: 35.5%

Q: What about the inhibition [1] of the same compound?
A: 9.3%

Q: Which inhibition [3] does the source give for `COC(=O)C12CN(C)CC(C(=O)OC)(C1=O)C(c1ccc([N+](=O)[O-])cc1)N(C)C2c1ccc([N+](=O)[O-])cc1` (stereo in doubt) here?
A: -3.1%

Q: What about the inhibition [1] of the same compound?
A: 4.6%

Q: Which results are given for `COC(=O)C12CN(C)CC(C(=O)OC)(C1=O)C(c1ccc(Cl)cc1)N(C)C2c1ccc(Cl)cc1` (stereo unspecified)?
A: inhibition [3]: -2.1%; inhibition [4]: 63%; inhibition [1]: 2.2%

Q: For `COC(=O)C12CN(C)CC(C(=O)OC)(C1=O)C(c1cccnc1)N(C)C2c1cccnc1` (stereo unspecified), which inhibition [3] is on record?
A: 1.1%

Q: What about the inhibition [4] of the same compound?
A: 54.8%

Q: And the inhibition [1]?
A: 30.7%

Q: Which inhibition [3] does the source give for `COC(=O)C12CN(C)CC(C(=O)OC)(C1=O)C(c1ccccc1F)N(C)C2c1ccccc1F` (stereo unspecified) here?
A: 1.5%

Q: And the inhibition [4]?
A: 47.7%

Q: And the inhibition [1]?
A: -9.2%

Q: Which inhibition [3] does the source give for `CCOC(=O)C12CN(C)CC(C(=O)OCC)(C1=O)C(c1ccc(Cl)cc1)N(C)C2c1ccc(Cl)cc1` (stereo unspecified) here?
A: 1.8%

Q: What about the Ki [14] of the same compound?
A: 1980 nM

Q: What about the inhibition [1] of the same compound?
A: -5%

Q: What does the source list for `COC(=O)C12CN(C)CC(C(=O)OC)(C1=O)C(c1cccc(O)c1)N(C)C2c1cccc(O)c1` (stereo unspecified)?
A: pKa [6]: 9.12; pKa [11]: 10.3; inhibition [1]: 35.6%; inhibition [2]: 27%; pKa [8]: 9.21; pKa [12]: 7.97

Q: Which inhibition [3] does the source give for `COC(=O)C12CN(C)CC(C(=O)OC)(C1=O)C(c1cccc(OC)c1)N(C)C2c1cccc(OC)c1` (stereo unspecified) here?
A: -1.6%

Q: What about the inhibition [4] of the same compound?
A: 52.2%
